Legend:
Type in all cases: functional
Conditions in all cases: 72 h, time 3 day
[1] = system: Mycolicibacterium smegmatis; assay: Antimicrobial activity against Mycobacterium smegmatis assessed as bacterial growth inhibition preincubated with PLE and PMSF for 1 hr measured after 3 days by multimode plate reader analysis
Summary of the method: (§1)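 MIC99 in M. smegmatis with esterase pretreatment. The highest-concentration sample (50 μg/mL) was preincubated 1 h at RT with pig liver esterase (0.1 mg/mL), alone or with PMSF (1 mM), before serial dilution and 1:1 mixing with M. smegmatis in Middlebrook (final 25 to 0.012 μg/mL). Growth read as A600 after 72 h at 37 °C, 225 rpm.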

[2] = system: Mycolicibacterium smegmatis; assay: Antimicrobial activity against Mycobacterium smegmatis assessed as bacterial growth inhibition preincubated with PLE for 1 hr measured after 3 days by multimode plate reader analysis; summary of the method: as §1
[3] = system: Mycolicibacterium smegmatis; assay: Antimicrobial activity against Mycobacterium smegmatis assessed as bacterial growth inhibition measured after 3 days by multimode plate reader analysis
Summary of the method: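 MIC99 in M. smegmatis broth. Compounds serially diluted in Middlebrook media, then diluted 1:1 with M. smegmatis in Middlebrook (final 25 μg/mL to 0.012 μg/mL). Plates grown 72 h at 37 °C, 225 rpm; growth read as A600.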

| MIC99 [1] | MIC99 [2] | MIC99 [3] | Compound |
| --- | --- | --- | --- |
| 0.78 µg/mL | 0.2 µg/mL | 1.6 µg/mL | CCC(CC)C(=O)OC[C@H](CC)NCCN[C@@H](CC)COC(=O)C(CC)CC.Cl.Cl |
| 0.39 µg/mL | 0.2 µg/mL | 6.3 µg/mL | CC[C@@H](COC(=O)CC(C)C)NCCN[C@@H](CC)COC(=O)CC(C)C.Cl.Cl |
| 6.3 µg/mL | 0.39 µg/mL | 6.3 µg/mL | CC[C@@H](COC(=O)C(C)C)NCCN[C@@H](CC)COC(=O)C(C)C.Cl.Cl |
| 0.78 µg/mL | 0.78 µg/mL | 0.78 µg/mL | CCC(=O)OC[C@H](CC)NCCN[C@@H](CC)COC(=O)CC.Cl.Cl |

The next lines start with the compound.

| Compound | MIC99 [1] | MIC99 [2] | MIC99 [3] |
| --- | --- | --- | --- |
| CC[C@@H](COC(=O)C1(C)CC1)NCCN[C@@H](CC)COC(=O)C1(C)CC1.Cl.Cl | 25 µg/mL | 0.78 µg/mL | 13 µg/mL |
| CC[C@@H](COC(=O)C1CCC1)NCCN[C@@H](CC)COC(=O)C1CCC1.Cl.Cl | 6.2 µg/mL | 0.39 µg/mL | 3.1 µg/mL |
| CC[C@@H](COC(=O)C1CCCC1)NCCN[C@@H](CC)COC(=O)C1CCCC1.Cl.Cl | 1.6 µg/mL | 0.098 µg/mL | 6.3 µg/mL |
| CC[C@@H](COC(=O)C(C)(C)C)NCCN[C@@H](CC)COC(=O)C(C)(C)C.Cl.Cl | 6.3 µg/mL | 0.78 µg/mL | 6.3 µg/mL |
| CC[C@@H](CO)NCCN[C@@H](CC)CO.Cl.Cl [ETHAMBUTOL HYDROCHLORIDE] | 0.098 µg/mL | 0.098 µg/mL | 0.098 µg/mL |
